Assay results: paper PMC2865030 (Biochemical Journal, 2008)

Target: yeast Hsp90 M705V
Assay: ITC of TPR-domain proteins with yeast Hsp90 M705V
Assay type: binding
Details: 300 μM CHIP injected into 30 μM yeast Hsp90 M705V, 30 °C, pH 8.0
In short: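 ITC: mouse CHIP or yeast Tah1 (His tags cleaved) at 300 µM was titrated as 9–11 injections of 27 µl into 30 µM yeast Hsp90 M705V. Runs were at 30 °C for CHIP and 4 °C for Tah1, in 20 mM Tris/HCl pH 8.0, 1 mM EDTA, 5 mM NaCl. Data were corrected for separately measured heat of dilution and fitted by nonlinear least squares for stoichiometry, binding constant and enthalpy.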

Kd: 6.7 ± 0.62 µM
B1: CHIP: mouse C-terminal of Hsp70-interacting protein, TPR-domain co-chaperone involved in ubiquitylation of chaperone-bound client proteins (protein)
chain: MKGKEEKEGGARLGTGGGGSPDKSPSAQELKEQGNRLFVGRKYPEAAACYGRAITRNPLVAVYYTNRALCYLKMQQPEQALADCRRALELDGQSVKAHFFLGQCQLEMESYDEAIANLQRAYSLAKEQRLNFGDDIPSALRIAKKKRWNSIEERRIHQESELHSYLTRLIAAERERELEECQRNHEGHEDDGHIRAQQACIEAKHDKYMADMDELFSQVDEKRKKRDIPDYLCGKISFELMREPCITPSGITYDRKDIEEHLQRVGHFDPVTRSPLTQEQLIPNLAMKEVIDAFISENGWVEDY
modifications: left off: His-PreScission tag, end not stated, cleaved
